pKi: −log10 of the molar value.
The molecules below were run against Histamine H3 receptor (Rattus norvegicus, UniProt Q9QYN8) (assay: Affinity for histamine H3 receptor in rat cerebral cortex.).
In short: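 Affinity for the H3 receptor measured in an in vitro binding assay by displacement of the radioligand [3H]R-(α)-methylhistamine.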

Sequence of Histamine H3 receptor (Q9QYN8 whole entry): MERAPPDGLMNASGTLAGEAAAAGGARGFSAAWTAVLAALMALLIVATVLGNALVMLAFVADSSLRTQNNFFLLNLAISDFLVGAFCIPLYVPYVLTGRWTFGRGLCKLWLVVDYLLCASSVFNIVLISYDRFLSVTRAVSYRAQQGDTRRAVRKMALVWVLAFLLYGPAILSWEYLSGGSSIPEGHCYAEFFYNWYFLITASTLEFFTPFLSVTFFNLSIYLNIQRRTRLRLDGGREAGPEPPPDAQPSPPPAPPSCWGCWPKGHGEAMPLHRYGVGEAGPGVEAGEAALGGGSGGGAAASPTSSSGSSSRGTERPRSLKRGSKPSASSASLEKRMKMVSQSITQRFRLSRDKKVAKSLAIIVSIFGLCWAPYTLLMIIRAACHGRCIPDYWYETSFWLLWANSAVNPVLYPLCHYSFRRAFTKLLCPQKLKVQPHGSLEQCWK

Compound | pKi
N[C@H](COCc1ccc(Br)cc1)Cc1c[nH]cn1 | 7.10
N[C@H](COCc1ccccc1)Cc1c[nH]cn1 | 7.30
COC[C@@H](N)Cc1c[nH]cn1 | 5.90
N[C@@H](COCc1ccc(I)cc1)Cc1c[nH]cn1 | 6.70
N[C@@H](CO)Cc1c[nH]cn1 | 5.90
N[C@@H](COCc1ccccc1)Cc1c[nH]cn1 | 6.50
N[C@H](COCC1CCCCC1)Cc1c[nH]cn1 | 7.90
N[C@H](COCc1ccc(I)cc1)Cc1c[nH]cn1 | 6.60
N[C@@H](COCc1ccc(Br)cc1)Cc1c[nH]cn1 | 6.70
N[C@@H](COCC1CCCCC1)Cc1c[nH]cn1 | 6.80
N[C@H](CO)Cc1c[nH]cn1 [HISTIDINOL] | 6.60
Ic1ccc(COCCCc2c[nH]cn2)cc1 [Iodoproxyfan] | 9.90
c1ccc(COCCCc2c[nH]cn2)cc1 [proxifan] | 8.50

From BindingDB's records for doi:10.1021/jm980408v (University of Kuopio, 1999)
